In ChEMBL document CHEMBL1151854, “Dendrimers ended by non-symmetrical azadiphosphonate groups: synthesis and immunological properties” (Bioorg Med Chem Lett, 2009):
Active and inactive are the calls of the source. The calls are words filed in the database; no cut-off is given here.

Columns and labels:
[1] = system: PBMC; test: Activation of human PBMC assessed as down-regulation of CD14 expression at 20 uM after 4 days by flow cytometry; assay type: functional, cell-based
In short: (§1)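 Fresh blood from healthy adult donors; PBMC isolated on Ficoll-Paque gradient (800 g, 30 min, room temperature), washed twice and cultured at 1.5 million cells/mL in RPMI 1640 with penicillin/streptomycin, 1 mM pyruvate and 10% heat-inactivated FCS. Sterile-filtered dendrimer was added at the final concentration. Monocytes were gated by morphology. The readout was HLA-DR (FITC) or CD14 (PE-Pc5) staining, given as the mfi ratio versus isotype control. Three donors were tested.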

[2] = Solubility in water; assay type: physicochemical; settings: buffer
[3] = system: PBMC; test: Activation of human PBMC assessed as down-regulation of HLA-DR expression after 4 days by flow cytometry; assay type: functional, cell-based; in short: as §1
[4] = system: PBMC; test: Activation of human PBMC assessed as down-regulation of CD14 expression after 4 days by flow cytometry; assay type: functional, cell-based; in short: as §1
[5] = system: PBMC; test: Activation of human PBMC assessed as occurrence of bigger and granular monocytes by flow cytometry; assay type: functional, cell-based
In short: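 Donor PBMC were prepared on Ficoll-Paque and cultured in complete RPMI 1640 (10% heat-inactivated FCS, 1.5 million cells/mL) with sterile-filtered dendrimer at the final concentration. By flow cytometry (LSR-II), monocytes were selected on scatter morphology, and the read-out was an increase in cell size and granularity.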

[6] = system: PBMC; test: Activation of human PBMC assessed as down-regulation of HLA-DR expression at 2 uM after 4 days by flow cytometry; assay type: functional, cell-based; in short: as §1
[7] = system: PBMC; test: Activation of human PBMC assessed as down-regulation of CD14 expression by flow cytometry; assay type: functional, cell-based; in short: as §1
[8] = system: PBMC; test: Activation of human PBMC assessed as down-regulation of HLA-DR expression by flow cytometry; assay type: functional, cell-based; in short: as §1
[9] = system: PBMC; test: Activation of human PBMC assessed as down-regulation of HLA-DR expression at 20 uM after 4 days by flow cytometry; assay type: functional, cell-based; in short: as §1
[10] = system: PBMC; test: Activation of human PBMC assessed as down-regulation of CD14 expression at 2 uM after 4 days by flow cytometry; assay type: functional, cell-based; in short: as §1
[11] = system: PBMC; test: Cytotoxicity against long-lasting cultures of human PBMC; assay type: cell-based

solubility [2]	SMILES	Activity [1]	Activity [3]	Activity [4]	Activity [5]	Activity [6]	Activity [7]	Activity [8]	Activity [9]	Activity [10]	Activity [11]
Soluble	C=CCN(CP(=O)([O-])O)C(c1ccc(OP(=S)(Oc2ccc(C(N(CC=C)CP(=O)([O-])O)P(=O)([O-])O)cc2)N(C)/N=C/c2ccc(OP3(Oc4ccc(/C=N/N(C)P(=S)(Oc5ccc(C(N(CC=C)CP(=O)([O-])O)P(=O)([O-])O)cc5)Oc5ccc(C(N(CC=C)CP(=O)([O-])O)P(=O)([O-])O)cc5)cc4)=NP(Oc4ccc(/C=N/N(C)P(=S)(Oc5ccc(C(N(CC=C)CP(=O)([O-])O)P(=O)([O-])O)cc5)Oc5ccc(C(N(CC=C)CP(=O)([O-])O)P(=O)([O-])O)cc5)cc4)(Oc4ccc(/C=N/N(C)P(=S)(Oc5ccc(C(N(CC=C)CP(=O)([O-])O)P(=O)([O-])O)cc5)Oc5ccc(C(N(CC=C)CP(=O)([O-])O)P(=O)([O-])O)cc5)cc4)=NP(Oc4ccc(/C=N/N(C)P(=S)(Oc5ccc(C(N(CC=C)CP(=O)([O-])O)P(=O)([O-])O)cc5)Oc5ccc(C(N(CC=C)CP(=O)([O-])O)P(=O)([O-])O)cc5)cc4)(Oc4ccc(/C=N/N(C)P(=S)(Oc5ccc(C(N(CC=C)CP(=O)([O-])O)P(=O)([O-])O)cc5)Oc5ccc(C(N(CC=C)CP(=O)([O-])O)P(=O)([O-])O)cc5)cc4)=N3)cc2)cc1)P(=O)([O-])O.[Na+].[Na+].[Na+].[Na+].[Na+].[Na+].[Na+].[Na+].[Na+].[Na+].[Na+].[Na+].[Na+].[Na+].[Na+].[Na+].[Na+].[Na+].[Na+].[Na+].[Na+].[Na+].[Na+].[Na+] (stereo not drawn)	Active	Dose-dependent effect	Dose-dependent effect	Active	Active	Active	Active	Active	Active	–
Soluble	CCCCN(CP(=O)([O-])O)C(c1ccc(OP(=S)(Oc2ccc(C(N(CCCC)CP(=O)([O-])O)P(=O)([O-])O)cc2)N(C)/N=C/c2ccc(OP3(Oc4ccc(/C=N/N(C)P(=S)(Oc5ccc(C(N(CCCC)CP(=O)([O-])O)P(=O)([O-])O)cc5)Oc5ccc(C(N(CCCC)CP(=O)([O-])O)P(=O)([O-])O)cc5)cc4)=NP(Oc4ccc(/C=N/N(C)P(=S)(Oc5ccc(C(N(CCCC)CP(=O)([O-])O)P(=O)([O-])O)cc5)Oc5ccc(C(N(CCCC)CP(=O)([O-])O)P(=O)([O-])O)cc5)cc4)(Oc4ccc(/C=N/N(C)P(=S)(Oc5ccc(C(N(CCCC)CP(=O)([O-])O)P(=O)([O-])O)cc5)Oc5ccc(C(N(CCCC)CP(=O)([O-])O)P(=O)([O-])O)cc5)cc4)=NP(Oc4ccc(/C=N/N(C)P(=S)(Oc5ccc(C(N(CCCC)CP(=O)([O-])O)P(=O)([O-])O)cc5)Oc5ccc(C(N(CCCC)CP(=O)([O-])O)P(=O)([O-])O)cc5)cc4)(Oc4ccc(/C=N/N(C)P(=S)(Oc5ccc(C(N(CCCC)CP(=O)([O-])O)P(=O)([O-])O)cc5)Oc5ccc(C(N(CCCC)CP(=O)([O-])O)P(=O)([O-])O)cc5)cc4)=N3)cc2)cc1)P(=O)([O-])O.[Na+].[Na+].[Na+].[Na+].[Na+].[Na+].[Na+].[Na+].[Na+].[Na+].[Na+].[Na+].[Na+].[Na+].[Na+].[Na+].[Na+].[Na+].[Na+].[Na+].[Na+].[Na+].[Na+].[Na+] (stereo not drawn)	Active	–	–	Active	Active	Active	Active	Active	Active	Toxic
–	CN(CP(=O)(O)O)C(c1ccc(OP(=S)(Oc2ccc(C(N(C)CP(=O)(O)O)P(=O)(O)O)cc2)N(C)/N=C/c2ccc(OP3(Oc4ccc(/C=N/N(C)P(=S)(Oc5ccc(C(N(C)CP(=O)(O)O)P(=O)(O)O)cc5)Oc5ccc(C(N(C)CP(=O)(O)O)P(=O)(O)O)cc5)cc4)=NP(Oc4ccc(/C=N/N(C)P(=S)(Oc5ccc(C(N(C)CP(=O)(O)O)P(=O)(O)O)cc5)Oc5ccc(C(N(C)CP(=O)(O)O)P(=O)(O)O)cc5)cc4)(Oc4ccc(/C=N/N(C)P(=S)(Oc5ccc(C(N(C)CP(=O)(O)O)P(=O)(O)O)cc5)Oc5ccc(C(N(C)CP(=O)(O)O)P(=O)(O)O)cc5)cc4)=NP(Oc4ccc(/C=N/N(C)P(=S)(Oc5ccc(C(N(C)CP(=O)(O)O)P(=O)(O)O)cc5)Oc5ccc(C(N(C)CP(=O)(O)O)P(=O)(O)O)cc5)cc4)(Oc4ccc(/C=N/N(C)P(=S)(Oc5ccc(C(N(C)CP(=O)(O)O)P(=O)(O)O)cc5)Oc5ccc(C(N(C)CP(=O)(O)O)P(=O)(O)O)cc5)cc4)=N3)cc2)cc1)P(=O)(O)O (stereo not drawn)	Active	–	–	–	Active	–	–	Active	Active	–
